What all share (format): cell-based, human
For one data set, the system named is HEK293 cells. Conditions: for IC50: Homo sapiens, HEK293, 24 h, read-out: IC50 (cell viability).
Data set [1] concerns NF-κB. Put plainly: NF-κB luciferase reporter assay, antagonists with TNFα stimulation. Particulars: for effect on NF-κB expression / effect on NF-κB pathway activity / mode of action on NF-κB signaling: TNFα stimulated, 24 h; for effect on NF-κB pathway activity: at low micromolar concentrations; for EC50: Homo sapiens, HEK293, 24 h, read-out: EC50 (NF-kB reporter). (In a reporter assay the amount or activity of a reporter protein is the signal.)

In data set [2] the test system is NF-κB. Put plainly: NF-κB luciferase reporter assay, agonists without TNFα. Particulars: HEK293 reporter cells, no TNFα, 24 h. Summed up: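 HEK293 stable NF-κB GFP-luciferase reporter line grown in DMEM with 10% FBS and 1% pen/strep at 37°C, 5% CO2. Seeded 1x10^4/well (96-well) or 1x10^3/well (384-well) 12 h before dosing across a concentration range in fresh medium, with vehicle-only controls. Incubated 24 h, then luminescence read. Drug/vehicle luminescence ratio plotted against log10 concentration to derive EC50. Triplicate or quadruplicate doses, ≥3 experiments.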

The next data set has as its system MAF1329 ependymoma cells.
[3] abbreviates: at low or mid-range micromolar concentrations.
Where [4] appears, read: at low micromolar concentrations.

Each structure is given as a SMILES string. Read-outs that look alike come from different tables or passages of the source. Residues, ends and D or L forms follow the SMILES beside them. *: point of attachment. Cbz = O=C(OCc1ccccc1)*; OtBu = CC(C)(C)O*

Broadly, the IC50 is the point on the concentration scale where inhibition reaches its midpoint. In general, EC50 refers to the concentration at which the effect is half-maximal.

As for `Cc1ccc(S(=O)(=O)/C=C/C#N)cc1` [BAY 11–7082], in the data set with HEK293 cells, the cytotoxic effect result is listed as “no cytotoxic effect”. Also, the “effect on NF-κB expression” value in the data set with NF-κB [1] (setting [3]) was “agonistic effect”.

In the case of `CC(C)(C)c1ccc(S(=O)(=O)/C=C/C#N)cc1` [BAY 11–7085], the cytotoxic effect entry in the data set on HEK293 cells is recorded as “no cytotoxic effect”. The “effect on NF-κB expression” value in the data set on NF-κB [1] (setting [3]) is “agonistic effect”.

On to `CCNC(=O)[C@H]1O[C@@H](n2cnc3c(N)nc(NCCc4ccc(CCC(=O)O)cc4)nc32)[C@H](O)[C@@H]1O` [CGS 21680], for which the NF-κB agonist effect result with NF-κB [2] is listed as “no effect”.

`Br.Cc1cc2nc(NCCCO)n(CC(=O)c3cc(C(C)(C)C)c(O)c(C(C)(C)C)c3)c2cc1C` [CID 2858522]: in the data set with HEK293 cells, the cytotoxic effect entry is given as “no cytotoxic effect”. Besides, the “effect on NF-κB expression” value in the data set with NF-κB [1] (setting [3]) is reported as “agonistic effect”.

On to `COc1cc(O)cc(O)c1C(=O)/C=C/c1ccccc1` [Cardamonin], for which the “effect on cell viability” value with HEK293 cells (setting [4]) was “without effecting cell viability”. Further, in the data set with MAF1329 ependymoma cells (C11orf95-RELA fusion positive ependymoma cell culture), the “change in cell viability of MAF1329” value is recorded as “no change in cell viability”. Also, the “effect on NF-κB pathway activity” value in the data set on NF-κB [1] is “act as agonists and increased pathway activity”.

Turning to `CC1=C(O)C(=O)C=C2C1=CC=C1[C@@]2(C)CC[C@@]2(C)[C@@H]3C[C@](C)(C(=O)O)CC[C@]3(C)CC[C@]12C` [Celastrol], the IC50 in the data set on HEK293 cells was 475 nM. Besides, in the data set with HEK293 cells (setting [4]), the “effect on cell viability” value is reported as “without effecting cell viability”. For the same compound, the IC50 with MAF1329 ependymoma cells (Homo sapiens, read-out: IC50 (cell viability of MAF1329)) turned out to be 1700 nM. Moreover, in the data set with NF-κB [1], the EC50 was determined as 82 nM; the “effect on NF-κB pathway activity” value was “act as agonists and increased pathway activity”.

Consider `O=C(c1ccc(Nc2nccc(-c3cc4ccccc4s3)n2)cc1)N1CCC(N2CCCC2)CC1` [IKK-16], for which the “effect on cell viability” value with HEK293 cells was “no specific effect”. For the same compound, the “effect on NF-κB expression” value in the data set on NF-κB [1] (HEK-293 reporter cells) is reported as “no specific effect”.

On to `O=C(Nc1cc(C(F)(F)F)cc(C(F)(F)F)c1)c1cc(Cl)ccc1O` [IMD 0354], for which the IC50 in the data set on HEK293 cells turned out to be 1560 nM. The “effect on cell viability” value in the data set with HEK293 cells (at low concentrations) is recorded as “did not result in a decrease of cell viability”. Besides, the “mode of action on NF-κB signaling” value in the data set with NF-κB [1] (HEK-293 reporter cells) was “work antagonistically”. Moreover, in the data set with NF-κB [1], the EC50 is 292 nM.

Take `O=c1cc(-c2ccc(O)c(O)c2)oc2cc(O)cc(O)c12` [Luteolin]: in the data set on HEK293 cells, the IC50 is greater than 100000 nM. The “effect on NF-κB expression” value in the data set with NF-κB [1] (HEK-293 reporter cells) is “no specific effect”. Moreover, the EC50 in the data set on NF-κB [1] came to 35000 nM.

With `C[C@]1(CO)CN(c2cc(C(=O)Nc3ccc4c(c3)-c3c(c(C(N)=O)nn3-c3ccc(F)cc3)CC4)c(Cl)cn2)C[C@@]1(C)CO` [PF-184], the “effect on cell viability” value in the data set with HEK293 cells is “did not result in a decrease of cell viability”. In addition, the “mode of action on NF-κB signaling” value in the data set with NF-κB [1] (HEK-293 reporter cells) is recorded as “work antagonistically”.

For `CC[C@H](C)[C@H](NC(=O)OCc1ccccc1)C(=O)N[C@@H](CCC(=O)OC(C)(C)C)C(=O)N[C@@H](C)C(=O)N[C@H](C=O)CC(C)C` [PSI] (Cbz-IE(OtBu)AL-aldehyde), in the data set with HEK293 cells, the “effect on cell viability” value is on record as “without effecting cell viability”. In the data set with NF-κB [1], the “effect on NF-κB pathway activity” value is “act as agonists and increased pathway activity”.

Take `Oc1cc(O)cc(/C=C/c2ccc(O)c(O)c2)c1` [Piceatannol]: in the data set on HEK293 cells, the cytotoxic effect result was “no cytotoxic effect” and the IC50 is greater than 100000 nM. Besides, in the data set on NF-κB [1], the EC50 is greater than 100000 nM. Moreover, in the data set on NF-κB [1] (setting [3]), the “effect on NF-κB expression” value is “agonistic effect”.

With `CS(=O)(=O)N1CCN(Cc2cc3nc(-c4cccc5[nH]ncc45)nc(N4CCOCC4)c3s2)CC1` [Pictalisib, 2-(1 H -Indazol-4-yl)-6-(4-methanesulfonyl-piperazin-1-ylmethyl)-4-morpholin-4-yl-thieno[3,2-d]pyrimidine], the IC50 with HEK293 cells came to 7470 nM. For the same compound, the EC50 in the data set on NF-κB [1] amounted to 4270 nM.

As to `CC(=O)O[C@@]12C[C@@H](C)[C@@]3(O)[C@@H](C=C(CO)C[C@]4(O)C(=O)C(C)=C[C@@H]34)[C@@H]1C2(C)C` [Prostratin], in the data set on NF-κB [2], the “concentration at which NF-κB agonist activity was seen” value turned out to be 1000 nM.

Regarding `[O-][S+](c1ccccc1)c1ccc2nnnn2n1` (stereo not drawn) [Ro106–9920], the “effect on cell viability” value with HEK293 cells is recorded as “did not result in a decrease of cell viability”.

As to `NC(=O)Nc1sc(-c2ccc(F)cc2)cc1C(N)=O` [TCPA-1, 2-[(Aminocarbonyl)amino]-5-(4-fluorophenyl)-3-thiophenecarboxamide], the “effect on cell viability” value in the data set on HEK293 cells (at low concentrations) is “did not result in a decrease of cell viability”. In addition, the EC50 in the data set on NF-κB [1] is less than 1 nM.

Turning to `C=C(C)[C@@H]1CC[C@]2(C(=O)O)CC[C@]3(C)[C@H](CC[C@@H]4[C@@]5(C)CC[C@H](O)C(C)(C)[C@@H]5CC[C@]43C)[C@@H]12` [betulinic acid, Betulinic acid], the “concentration at which NF-κB agonist activity was seen” value with NF-κB [2] was 100,000 nM.

These data come from publication PMC8867604 (European journal of pharmacology, 2020).
